Measured values published in ChEMBL document CHEMBL4043244, “Diverse amide analogs of sulindac for cancer treatment and prevention” (Bioorg Med Chem Lett, 2017).

How the values were obtained:
HT-29 = experiment: Growth inhibition of human HT-29 cells after 72 hrs by CellTiter-Glo reagent based assay; assay type: functional; conditions: HT-29, 72 h
How it was run: (§1)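 Cancer cell lines (PC3 prostate, HT29 colorectal carcinoma, MDA-MB-231 breast) were screened by quantitative high-throughput screening in whole cells, and CC50 values were derived.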

BJ = experiment: Growth inhibition of human BJ cells after 72 hrs by CellTiter-Glo reagent based assay; assay type: cell-based
How it was run: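 Normal human foreskin fibroblast (BJ) counter-screen for cytotoxicity, with drug tested at 10 μM.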

[1] = Growth inhibition of human NALM16 cells after 72 hrs by CellTiter-Glo reagent based assay; assay type: functional, cell-based
MDA-MB-231 = experiment: Growth inhibition of human MDA-MB-231 cells after 72 hrs by CellTiter-Glo reagent based assay; assay type: functional; conditions: MDA-MB-231, 72 h; how it was run: as §1
PC-3 = experiment: Growth inhibition of human PC3 cells after 72 hrs by CellTiter-Glo reagent based assay; assay type: functional; conditions: PC-3, 72 h; how it was run: as §1
Raji = experiment: Growth inhibition of human Raji cells after 72 hrs by CellTiter-Glo reagent based assay; assay type: functional, cell-based
Jurkat E6.1 = experiment: Growth inhibition of human Jurkat E6-1 cells after 72 hrs by CellTiter-Glo reagent based assay; assay type: functional, cell-based; conditions: jurkat e6.1
REH = experiment: Growth inhibition of human REH cells after 72 hrs by CellTiter-Glo reagent based assay; assay type: functional, cell-based
[2] = Growth inhibition of mouse CPC300 cells after 72 hrs by CellTiter-Glo reagent based assay; assay type: functional, cell-based
697 = experiment: Growth inhibition of human 697 cells after 72 hrs by CellTiter-Glo reagent based assay; assay type: functional, cell-based; conditions: 697
[3] = Homo sapiens, NALM16, 72 h, read-out: EC50

EC50 (Raji; Homo sapiens, Raji, 72 h, read-out: EC50) | EC50 (Jurkat E6.1) | EC50 (Raji; raji) | Structure (SMILES) | CC50 (HT-29) | EC50 (BJ) | EC50 [1, 3] | CC50 (MDA-MB-231) | CC50 (PC-3) | EC50 (REH; reh) | EC50 ([2]; cpc300) | EC50 697 | EC50 ([1]; nalm16) | EC50 ([2]; Mus musculus, CPC300, 72 h, read-out: EC50) | EC50 (REH; Homo sapiens, REH, 72 h, read-out: EC50)
830 nM | Not Active | – | CSc1ccc(/C=C2/C(C)=C(CC(=O)N(C)CCN(C)C)c3cc(F)ccc32)cc1 | 1830 nM | > 7.57 µM | 71 nM | 3.98 µM | 5.63 µM | Not Active | Not Active | Not Active | – | – | –
– | Not Active | Not Active | CC1=C(CC(=O)N2CCN(CCCN(C)C)CC2)c2cc(F)ccc2/C1=C\c1nc2ccccc2s1 | 1620 nM | > 7.57 µM | 97 nM | 2.9 µM | 4.21 µM | Not Active | Not Active | Not Active | – | – | –
– | Not Active | Not Active | CSc1ccc(/C=C2/C(C)=C(CC(=O)N3CCN(c4ccncc4)CC3)c3cc(F)ccc32)cc1 | 1130 nM | > 7.57 µM | – | 3.08 µM | 2.76 µM | Not Active | – | Not Active | Not Active | 50 µM | –
– | Not Active | Not Active | COc1cc(/C=C2/C(C)=C(CC(=O)N3CCN(c4ccncc4)CC3)c3cc(F)ccc32)cc(OC)c1OC | 2790 nM | > 7.57 µM | – | 6.5 µM | 5.45 µM | – | Not Active | Not Active | Not Active | – | 27 µM
